Measured values from different studies.
Each line is one published result; the experiments were not run side by side.
PIK3CB: Phosphatidylinositol 4,5-bisphosphate 3-kinase catalytic subunit beta isoform (PIK3CB, Homo sapiens, UniProt P42338)
PIK3CA: Phosphatidylinositol 4,5-bisphosphate 3-kinase catalytic subunit alpha isoform (PIK3CA, Homo sapiens, UniProt P42336)
KDR: Vascular endothelial growth factor receptor 2 (KDR, Homo sapiens, UniProt P35968)

O=C1C(=Nc2ccc(Cl)cc2Br)c2ccccc2N1Cc1ccc(Br)cc1
IC50 (PIK3CB; enzyme activity, inhibitor, ADP detection): 34.4 nM

CNC(=O)[C@H](Cc1c[nH]c2ccccc12)NC(=O)[C@@H](CC(=O)NO)CC(C)C
IC50 (Macrophage metalloelastase (MMP12, Homo sapiens, UniProt P39900); enzyme activity, inhibitor): 0.328 nM

COc1ccc(-c2oc3cc(Nc4ncc5cc(C(=O)N(C)C)n(C6CCCC6)c5n4)ccc3c(=O)c2F)cc1
IC50 (PIK3CA; enzyme activity, inhibitor, radiometric): > 10000 nM

CC1=C(/C=C/C(C)=C/C=C/C(C)=C/C=C/C=C(C)/C=C/C=C(C)/C=C/C2=C(C)CCCC2(C)C)C(C)(C)CCC1
IC50 (KDR; enzyme activity, inhibitor, TR-FRET): > 40000 nM

CN(C)C(=O)c1cc2cnc(Nc3cc(C(=O)O)cc(-c4ccc5c(=O)cc(N6CCOCC6)oc5c4)c3)nc2n1C1CCCC1
IC50 (PIK3CA; enzyme activity, inhibitor, radiometric): 111 nM

O=C(Nc1nnc(-c2ccc3c(c2)OCCO3)o1)c1ccc(C(=O)c2ccccc2)cc1
IC50 (PIK3CA; enzyme activity, inhibitor, ADP detection): 470 nM

O=[N+]([O-])c1cc(I)c(O)c(C=NNc2ccc(C(F)(F)F)cc2)c1
IC50 (KDR; enzyme activity, inhibitor, ATP luminescence): 4440 nM

CCc1ccc(N=C2C(=O)Nc3ccccc32)cc1
IC50 (PIK3CB; enzyme activity, inhibitor, ADP detection): 270 nM

CN(C)C(=O)c1cc2cnc(Nc3ccc(-c4cccc5c(=O)cc(N6CCNCC6)oc45)cc3)nc2n1C1CCCC1
IC50 (PIK3CA; enzyme activity, inhibitor, radiometric): > 10000 nM

C[C@@H]1O[C@@H](O[C@H]2[C@H](Oc3cc(O)c4c(=O)cc(-c5ccc(O)cc5)oc4c3)O[C@H](CO)[C@@H](O)[C@@H]2O)[C@H](O)[C@H](O)[C@H]1O
IC50 (KDR; enzyme activity, inhibitor, TR-FRET): > 40000 nM

O=C1Nc2ccccc2C1=Nc1cccc(Cl)c1
IC50 (PIK3CB; enzyme activity, inhibitor, ADP detection): 511 nM

Cc1nc2c(F)cc(-c3ccnc(Nc4ccc5c(=O)cc(N6CCOCC6)oc5c4)n3)cc2n1C(C)C
IC50 (PIK3CA; enzyme activity, inhibitor, radiometric): 2130 nM

Cc1cccc(N=C2C(=O)N(Cc3cccc(Cl)c3)c3ccccc32)c1
IC50 (PIK3CB; enzyme activity, inhibitor, ADP detection): 33.9 nM

O=[N+]([O-])c1ccc(O)c(C=NNc2ccc(Cl)cc2)c1
IC50 (KDR; enzyme activity, inhibitor, ATP luminescence): 21200 nM

COc1cc(N=C2C(=O)N(Cc3ccccc3)c3ccccc32)cc(OC)c1
IC50 (PIK3CA; enzyme activity, inhibitor, ADP detection): 7.31 nM

CN(C)C(=O)c1cc2cnc(Nc3ccc(-c4cccc5c(=O)cc(N6CCOCC6)oc45)c(F)c3)nc2n1C1CCCC1
IC50 (PIK3CA; enzyme activity, inhibitor, radiometric): 182 nM

O=C1C(=Nc2ccccc2I)c2ccccc2N1Cc1ccc(Br)cc1
IC50 (PIK3CB; enzyme activity, inhibitor, ADP detection): 435 nM

CN(C)C(=O)c1cc2cnc(Nc3ccc(-c4ccc5c(=O)cc(N6CCOCC6)oc5c4)cc3)nc2n1C1CCCC1
IC50 (PIK3CA; enzyme activity, inhibitor, radiometric): 5780 nM

O=[N+]([O-])c1ccc(O)c(C=NNc2ccc(C(F)(F)F)cc2)c1
IC50 (KDR; enzyme activity, inhibitor, ATP luminescence): 20700 nM

O=C1/C(=C/c2ccc3ccccc3c2O)NC(=S)N1c1ccccc1
IC50 (KDR; enzyme activity, inhibitor, ELISA): 235 nM

Cc1cccc(N=C2C(=O)Nc3ccccc32)c1
IC50 (PIK3CB; enzyme activity, inhibitor, ADP detection): 134 nM

CN(C)C(=O)c1cc2cnc(Nc3cncc(-c4cccc5c(=O)cc(N6CCOCC6)oc45)c3)nc2n1C1CCCC1
IC50 (PIK3CA; enzyme activity, inhibitor, radiometric): > 10000 nM

O=[N+]([O-])c1cc(Br)c(O)c(C=NNc2ccc(Cl)cc2)c1
IC50 (KDR; enzyme activity, inhibitor, ATP luminescence): 7700 nM

O=C(O)CC[C@H](NC(=O)N[C@@H](CCCCNC(=O)[C@H](Cc1ccc2ccccc2c1)NC(=O)[C@H]1CC[C@H](CNC(=O)CN2CCN(CC(=O)O)CCN(CC(=O)O)CCN(CC(=O)O)CC2)CC1)C(=O)O)C(=O)O
IC50 (Glutamate carboxypeptidase 2 (FOLH1, Homo sapiens, UniProt Q04609); ligand displacement in cells, radioligand): 7.8 nM

O=[N+]([O-])c1cc(Br)c(O)c(C=NNc2ccc(Br)cc2)c1
IC50 (KDR; enzyme activity, inhibitor, ATP luminescence): 7070 nM

Cc1ccc(CN2C(=O)C(=Nc3c(C(C)C)cccc3C(C)C)c3ccccc32)cc1
IC50 (PIK3CA; enzyme activity, inhibitor, ADP detection): 319 nM

CN(C)C(=O)c1cc2cnc(Nc3cncc(-c4ccc5c(=O)cc(N6CCOCC6)oc5c4)c3)nc2n1C1CCCC1
IC50 (PIK3CA; enzyme activity, inhibitor, radiometric): 260 nM
